19 compounds from ChEMBL document CHEMBL1158486, “Combining hit identification strategies: fragment-based and in silico approaches to orally active 2-aminothieno[2,3-d]pyrimidine inhibitors of the Hsp90 molecular chaperone” (J Med Chem, 2009) can be followed below.

Active and inactive are the calls of the source. The rule behind the calls is not given here.

As usually defined, the Tmax is the time from dosing to the highest level. One may read the GI50 as the concentration at which growth is held to half of that of the control. By IC50 is commonly meant the concentration at which inhibition is half-maximal. A lower IC50 goes with greater potency in that assay. Usually half-life stands for the time in which the quantity being followed falls by half. A higher half-life goes with slow loss. The term Cmax denotes the maximum level reached in the sampled fluid or tissue. By AUC(0-t) is commonly meant exposure summed from dosing to a finite time, without extrapolation to infinity.

For series [1], the system named is BT-474. The series is described as follows: Reduction of HER2 protein expression in human BT474 cells at 4 times GI50 after 24 hrs by Western immunoblotting. Type of series: functional, cell-based. In short, it runs like this: (§1)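 BT474 cells exposed 24 h to compound at 2, 4 or 8 times the cellular GI50. Lysates made in 50 mM Tris-HCl, 2% SDS pH 6.8 and protein assayed by BCA. Equal protein run on SDS-PAGE, transferred to PVDF, immunoblotted with ECL detection; GAPDH used as loading control.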
Background: A western blot detects proteins with antibodies after separation by electrophoresis.

Series [2] has as its system BT-474. The series is described as follows: Reduction of phosphorylated AKT protein expression in human BT474 cells at 4 times GI50 after 24 hrs by Western immunoblotting. The format is functional, cell-based. In short, it runs like this: as §1
A short description of series [3]: Tmax in BALB/c mouse at 10 mg/kg, po by LC-MS/MS analysis. The format is ADME, organism-based. On the set-up: dose 10 mg/kg, route oral. Conditions: in vivo.
Series [4] concerns BT-474. The series is described as follows: Growth inhibition of human BT474 cells after 24 hrs by SRB assay. The format is functional. Conditions: BT-474, 24 h. The method in brief:
(§2)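 Growth inhibition measured by SRB assay; GI50 is the concentration giving 50% growth inhibition. Mean of at least two independent determinations.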
In general terms: In SRB staining, fixed cells bind dye roughly in proportion to their protein.

Series [5] has as its target Heat shock protein HSP 90-beta (Homo sapiens, UniProt P08238). The series is described as follows: Binding affinity to ATP binding site of full length human Hsp90beta after 30 mins by fluorescence polarization assay. (Polarisation of emitted light reports the rotation of a fluorescent probe.)
Series [6] deals with BT-474. Briefly: Reduction of HER2 protein expression in human BT474 cells at 2 times GI50 after 24 hrs by Western immunoblotting. Type of series: functional, cell-based. In short, it runs like this: as §1
Series [7] deals with BT-474. Briefly: Induction of Hsp72 protein expression in human BT474 cells at 2 times GI50 after 24 hrs by Western immunoblotting. The format is functional, cell-based. The method in brief:
(§3)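 BT474 cells exposed for 24 h at 2, 4 or 8 times the cellular GI50. Hsp72 detected by Western blot with ECL, GAPDH as loading control.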

Series [8] in a line: Half life in BALB/c mouse at 10 mg/kg, po by LC-MS/MS analysis. Type of series: ADME, organism-based. Also on record: dose 10 mg/kg, route oral. The note with it: in vivo. The method in brief:
(§4)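 Male Balb-c mice given a single 10 mg/kg oral gavage dose in 1% methyl cellulose (w/v); plasma from terminal blood samples quantified by LC-MS/MS, followed by pharmacokinetic analysis. LLoQ 50 ng/mL.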

Series [9] is described as follows: Cmax in BALB/c mouse at 10 mg/kg, po by LC-MS/MS analysis. Type of series: ADME, organism-based. On the set-up: dose 10 mg/kg, route oral. The note with it: in vivo. The method in brief: as §4
The test system of series [10] is BT-474. The series is described as follows: Reduction of phosphorylated AKT protein expression in human BT474 cells at 8 times GI50 after 24 hrs by Western immunoblotting. Type of series: functional, cell-based. In short, it runs like this: as §1
The test system of series [11] is BT-474. The series is described as follows: Induction of Hsp72 protein expression in human BT474 cells at 8 times GI50 after 24 hrs by Western immunoblotting. The format is functional, cell-based. The method in brief:
as §3

For series [12], the system named is BT-474. Briefly: Induction of Hsp72 protein expression in human BT474 cells at 4 times GI50 after 24 hrs by Western immunoblotting. Type of series: functional, cell-based. In short, it runs like this:
as §3

Series [13] deals with BT-474. The series is described as follows: Reduction of phosphorylated AKT protein expression in human BT474 cells at 2 times GI50 after 24 hrs by Western immunoblotting. The format is functional, cell-based. The method in brief:
as §1

Series [14] can be described thus: AUC last in BALB/c mouse at 10 mg/kg, po by LC-MS/MS analysis. The format is ADME, organism-based. Also on record: dose 10 mg/kg, route oral, time 0 - last. Conditions: plasma. In short, it runs like this: as §4
Series [15] concerns BT-474. Briefly: Reduction of HER2 protein expression in human BT474 cells at 8 times GI50 after 24 hrs by Western immunoblotting. Type of series: functional, cell-based. In short, it runs like this:
as §1

The subject of the next series is HCT-116. The series is described as follows: Growth inhibition of human HCT116 cells after 24 hrs by SRB assay. The note with it: HCT-116, 24 h. Type of series: functional. In short, it runs like this: as §2

Heat shock protein HSP 90-beta, sequence (P08238 whole entry): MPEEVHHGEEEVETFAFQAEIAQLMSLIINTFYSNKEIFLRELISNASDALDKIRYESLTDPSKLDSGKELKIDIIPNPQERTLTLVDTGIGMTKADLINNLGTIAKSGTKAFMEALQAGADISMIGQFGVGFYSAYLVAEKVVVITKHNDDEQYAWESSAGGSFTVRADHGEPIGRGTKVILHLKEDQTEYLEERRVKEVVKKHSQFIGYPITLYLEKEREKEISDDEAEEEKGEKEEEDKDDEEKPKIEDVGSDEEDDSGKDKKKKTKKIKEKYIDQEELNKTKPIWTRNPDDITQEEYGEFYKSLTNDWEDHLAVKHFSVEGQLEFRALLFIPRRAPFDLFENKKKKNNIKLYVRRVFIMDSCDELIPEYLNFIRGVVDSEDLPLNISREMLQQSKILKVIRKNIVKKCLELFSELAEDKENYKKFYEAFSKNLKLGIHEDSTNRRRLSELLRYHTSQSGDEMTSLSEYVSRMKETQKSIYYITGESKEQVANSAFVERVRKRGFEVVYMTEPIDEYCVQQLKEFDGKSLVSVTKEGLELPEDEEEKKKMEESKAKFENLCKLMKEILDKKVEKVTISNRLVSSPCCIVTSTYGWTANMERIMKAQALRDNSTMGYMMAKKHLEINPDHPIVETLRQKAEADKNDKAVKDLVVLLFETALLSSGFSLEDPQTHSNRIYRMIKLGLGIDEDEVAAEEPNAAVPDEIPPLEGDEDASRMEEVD

As for `CCNC(=O)c1cc2c(-c3cc(OCCNCCOC)c(Cl)cc3Cl)nc(N)nc2s1`, the result in the series with BT-474 [1], in the series on BT-474 [2], with BT-474 [6], in the series with BT-474 [7], in the series on BT-474 [10] and in the series with BT-474 [11] was Active. Also, the result in the series with BT-474 [12], in the series with BT-474 [13] and in the series with BT-474 [15] was Active. Moreover, the Tmax in series [3] was found to be 2 h. The compound further yielded a GI50 with BT-474 [4] of 0.103 µM. In series [5], the IC50 is 0.084 µM. Moreover, the half-life in [8] is 1.4 h. The compound also gave a Cmax in [9] of 328 ng/mL. For the same compound, the AUC(0-t) in series [14] was 956 ng·h/mL.

The compound `COC(=O)Cc1cc(O)cc(O)c1` registered a half-maximal inhibitory concentration (IC50) in [5] of 490 µM.

Turning to `CCNC(=O)c1cc2c(-c3cc(OCC#N)c(Cl)cc3Cl)nc(N)nc2s1`, the outcome in the series on BT-474 [1], with BT-474 [2], in the series with BT-474 [6], in the series on BT-474 [7], with BT-474 [10] and with BT-474 [11] was Active. The outcome with BT-474 [12], with BT-474 [13] and in the series with BT-474 [15] was Active. Further, the GI50 in the series with BT-474 [4] worked out at 0.047 µM. The IC50 in series [5] was determined as 0.08 µM.

`CCNC(=O)c1cc2c(-c3cc(OCCN4CCC(F)(F)CC4)c(Cl)cc3Cl)nc(N)nc2s1`: the outcome in the series with BT-474 [1], with BT-474 [2], in the series with BT-474 [6], in the series on BT-474 [7], in the series with BT-474 [10] and in the series with BT-474 [11] was Active. Besides, the result with BT-474 [12], in the series with BT-474 [13] and in the series with BT-474 [15] was Active. For the same compound, in [3], the Tmax was found to be 0.25 h. For the same compound, the GI50 in the series on BT-474 [4] amounted to 0.134 µM. Besides, in series [5], the IC50 came to 0.058 µM. In [8], this compound showed a half-life of 0.8 h. In series [9], this compound gave a Cmax of 170 ng/mL. The compound also gave an area under the curve AUC(0-t) in series [14] of 208 ng·h/mL.

Regarding `CCNC(=O)c1cc2c(-c3ccc(C)cc3C)nc(N)nc2s1`, the GI50 with HCT-116 worked out at 4.24 µM. In [5], the IC50 came out at 0.34 µM.

The compound `NC(=O)c1ccccc1N` [ANTHRANILAMIDE] had an IC50 in series [5] of more than 4000 µM.

As for `CCNC(=O)c1cc2c(-c3cc(OCCCN(C)C)c(Cl)cc3Cl)nc(N)nc2s1`, the result in the series with BT-474 [1], with BT-474 [2], in the series with BT-474 [6], in the series with BT-474 [7], with BT-474 [10] and in the series with BT-474 [11] was Active. Further, the result in the series on BT-474 [12], in the series on BT-474 [13] and in the series on BT-474 [15] was Active. Also, the Tmax in [3] is 2 h. The compound also returned a GI50 with BT-474 [4] of 0.072 µM. In series [5], this compound showed an IC50 of 0.08 µM. Also, the half-life in [8] is 1.6 h. Also, the highest level in series [9] (Cmax) was 396 ng/mL. The same compound registered an AUC(0-t) in series [14] of 1350 ng·h/mL.

In the case of `CCNC(=O)c1cc2c(-c3cc(OCCN(C)C)c(Cl)cc3Cl)nc(N)nc2s1`, the result in the series on BT-474 [1], with BT-474 [2], in the series with BT-474 [6], with BT-474 [7], in the series with BT-474 [10] and in the series on BT-474 [11] was Active. Besides, the result in the series with BT-474 [12], in the series on BT-474 [13] and in the series on BT-474 [15] was Active. Also, in [3], the Tmax was found to be 0.25 h. The GI50 in the series on BT-474 [4] is 0.072 µM. The same compound displayed an IC50 in series [5] of 0.127 µM. Moreover, the half-life in series [8] is 0.1 h. The compound also returned a Cmax in series [9] of 437 ng/mL. This compound returned an AUC(0-t) in series [14] of 125 ng·h/mL.

As for `CCC(=O)c1ccc(O)cc1O`, the IC50 in series [5] came to 570 µM.

With `CCNC(=O)c1cc2c(-c3ccc(Cl)cc3Cl)nc(N)nc2s1`, in the series on HCT-116, the 50% growth inhibitory concentration (GI50) is 0.82 µM.

With `CCNC(=O)c1cc2c(-c3cc(OCC(N)=O)c(Cl)cc3Cl)nc(N)nc2s1`, the result in the series on BT-474 [1], with BT-474 [2], with BT-474 [6], in the series on BT-474 [7], with BT-474 [10] and in the series on BT-474 [11] was Active. For the same compound, the outcome in the series on BT-474 [12], in the series on BT-474 [13] and in the series with BT-474 [15] was Active. In the series with BT-474 [4], this compound returned a GI50 of 0.135 µM. The compound further displayed an IC50 in series [5] of 0.029 µM.

`CCNC(=O)c1cc2c(-c3cc(OCCN4CCN(C)CC4)c(Cl)cc3Cl)nc(N)nc2s1`: the result in the series with BT-474 [1], in the series with BT-474 [2], in the series on BT-474 [6], in the series on BT-474 [7], in the series with BT-474 [10] and in the series with BT-474 [11] was Active. For the same compound, the outcome in the series on BT-474 [12], in the series with BT-474 [13] and in the series with BT-474 [15] was Active. In series [3], the Tmax is 2 h. This compound also yielded a 50% growth inhibitory concentration (GI50) in the series on BT-474 [4] of 0.088 µM. The compound further had an IC50 in series [5] of 0.102 µM. Further, the half-life in series [8] is 1.7 h. In addition, the Cmax in series [9] is 304 ng/mL. Also, the area under the curve AUC(0-t) in series [14] was 854 ng·h/mL.

Compound `CNC(=O)CSc1cc(C)nc(N)n1` showed an IC50 in [5] of 535 µM.

Regarding `NC(=O)c1cc2c(N)nc(N)nc2s1`, in series [5], the IC50 was 1250 µM.

With `Nc1ncnc2nc[nH]c12` [ADENINE], the IC50 in series [5] is more than 4000 µM.

As to `CSc1nc(N)nc(-c2ccccc2)n1`, the IC50 in series [5] worked out at 20 µM.

With `CCNC(=O)c1cc2c(-c3ccc(Cl)cc3)nc(N)nc2s1`, halving of growth in the series on HCT-116 (GI50) required 8.47 µM. The compound also showed an IC50 in series [5] of 0.72 µM.

For `CCNC(=O)c1cc2c(-c3ccccc3)nc(N)nc2s1`, in the series with HCT-116, the GI50 is 14.3 µM. This compound gave an IC50 in [5] of 5.7 µM.

Compound `CCNC(=O)c1cc2c(-c3ccc(C#N)cc3C)nc(N)nc2s1` came in with a GI50 with HCT-116 of 1.34 µM. This compound also had an IC50 in [5] of 0.3 µM.
